# Activity calls are given as the source filed them. The rule behind the calls is not given here.
# Assays:
# Mus musculus [1] = assay: The compound was tested in vivo for photosensitizing efficacy in DBA/2 Mice transplanted with SMT/F tumors and the activity is expressed as % response at (26-30 days) 3 hours post injection at 2.5 mg/kg concentration; No response; format: functional, organism-based; parameters: dose 2.5 mg/kg
# Mus musculus [2] = assay: The compound was tested in vivo for photosensitizing efficacy in DBA/2 Mice transplanted with SMT/F tumors and the activity is expressed as % response at (1-5 days) 3 hours post injection at 2.5 mg/kg concentration; No response; format: functional, organism-based; parameters: dose 2.5 mg/kg
# How it was run: (§1)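 Female DBA/2 HA-DD mice, 5-7 weeks old. A 1 mm SMT-F tumor piece from a donor was trocar-implanted subcutaneously in the axilla. At about 5 mm tumor diameter, sensitizer in 1% Tween 80/water was given iv; dose was based on extinction coefficient. At 3 or 24 h after injection, restrained mice had the tumor lit with 135 J/cm2 laser light at the in vivo long-wavelength maximum. Tumor response was followed to day 30; six mice/group.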
# Mus musculus [3] = assay: The compound was tested in vivo for photosensitizing efficacy in DBA/2 Mice transplanted with SMT/F tumors and the activity is expressed as % response at (6-10 days) 24 hours post injection at 5 mg/kg concentration; No response; format: functional, organism-based; parameters: dose 5 mg/kg
# Mus musculus [4] = assay: The compound was tested in vivo for photosensitizing efficacy in DBA/2 Mice transplanted with SMT/F tumors and the activity is expressed as % response at (11-15 days) 3 hours post injection at 5 mg/kg concentration; format: functional; how it was run: as §1
# Mus musculus [5] = assay: The compound was tested in vivo for photosensitizing efficacy in DBA/2 Mice transplanted with SMT/F tumors and the activity is expressed as % response at (1-5 days) 3 hours post injection at 5.0 mg/kg concentration; format: functional; how it was run: as §1
# Mus musculus [6] = assay: The compound was tested in vivo for photosensitizing efficacy in DBA/2 Mice transplanted with SMT/F tumors and the activity is expressed as % response at (6-10 days) 3 hours post injection at 2.5 mg/kg concentration; No response; format: functional, organism-based; parameters: dose 2.5 mg/kg
# Mus musculus [7] = assay: The compound was tested in vivo for photosensitizing efficacy in DBA/2 Mice transplanted with SMT/F tumors and the activity is expressed as % response at (21-25 days) 3 hours post injection at 2.5 mg/kg concentration; No response; format: functional, organism-based; parameters: dose 2.5 mg/kg; how it was run: as §1
# Mus musculus [8] = assay: The compound was tested in vivo for photosensitizing efficacy in DBA/2 Mice transplanted with SMT/F tumors and the activity is expressed as % response at (26-30 days) 24 hours post injection at 5 mg/kg concentration; No response; format: functional, organism-based; parameters: dose 5 mg/kg
# Mus musculus [9] = assay: The compound was tested in vivo for photosensitizing efficacy in DBA/2 Mice transplanted with SMT/F tumors and the activity is expressed as % response at (16-20 days) 3 hours post injection at 2.5 mg/kg concentration; No response; format: functional, organism-based; parameters: dose 2.5 mg/kg; how it was run: as §1
# Mus musculus [10] = assay: The compound was tested in vivo for photosensitizing efficacy in DBA/2 Mice transplanted with SMT/F tumors and the activity is expressed as % response at (11-15 days) 3 hours post injection at 2.5 mg/kg concentration; No response; format: functional, organism-based; parameters: dose 2.5 mg/kg; how it was run: as §1
# Mus musculus [11] = assay: The compound was tested in vivo for photosensitizing efficacy in DBA/2 Mice transplanted with SMT/F tumors and the activity is expressed as % response at (1-5 days) 24 hours post injection at 5 mg/kg concentration; No response; format: functional, organism-based; parameters: dose 5 mg/kg; how it was run: as §1
# Mus musculus [12] = assay: The compound was tested in vivo for photosensitizing efficacy in DBA/2 Mice transplanted with SMT/F tumors and the activity is expressed as % response at (26-30 days) 3 hours post injection at 5 mg/kg concentration; format: functional
# Mus musculus [13] = assay: The compound was tested in vivo for photosensitizing efficacy in DBA/2 Mice transplanted with SMT/F tumors and the activity is expressed as % response at (21-25 days) 3 hours post injection at 5 mg/kg concentration; format: functional
# Mus musculus [14] = assay: The compound was tested in vivo for photosensitizing efficacy in DBA/2 Mice transplanted with SMT/F tumors and the activity is expressed as % response at (6-10 days) 3 hours post injection at 5 mg/kg concentration; format: functional
# Mus musculus [15] = assay: The compound was tested in vivo for photosensitizing efficacy in DBA/2 Mice transplanted with SMT/F tumors and the activity is expressed as % response at (16-20 days) 3 hours post injection at 5 mg/kg concentration; format: functional; how it was run: as §1
# Mus musculus [16] = assay: The compound was tested in vivo for photosensitizing efficacy in DBA/2 Mice transplanted with SMT/F tumors and the activity is expressed as % response at (16-20 days) 24 hours post injection at 5 mg/kg concentration; No response; format: functional, organism-based; parameters: dose 5 mg/kg; how it was run: as §1
# Albumin = Albumin (Homo sapiens, UniProt P02768); assay: Binding affinity against Human serum albumin(Site I).
# Albumin, sequence (P02768 whole entry): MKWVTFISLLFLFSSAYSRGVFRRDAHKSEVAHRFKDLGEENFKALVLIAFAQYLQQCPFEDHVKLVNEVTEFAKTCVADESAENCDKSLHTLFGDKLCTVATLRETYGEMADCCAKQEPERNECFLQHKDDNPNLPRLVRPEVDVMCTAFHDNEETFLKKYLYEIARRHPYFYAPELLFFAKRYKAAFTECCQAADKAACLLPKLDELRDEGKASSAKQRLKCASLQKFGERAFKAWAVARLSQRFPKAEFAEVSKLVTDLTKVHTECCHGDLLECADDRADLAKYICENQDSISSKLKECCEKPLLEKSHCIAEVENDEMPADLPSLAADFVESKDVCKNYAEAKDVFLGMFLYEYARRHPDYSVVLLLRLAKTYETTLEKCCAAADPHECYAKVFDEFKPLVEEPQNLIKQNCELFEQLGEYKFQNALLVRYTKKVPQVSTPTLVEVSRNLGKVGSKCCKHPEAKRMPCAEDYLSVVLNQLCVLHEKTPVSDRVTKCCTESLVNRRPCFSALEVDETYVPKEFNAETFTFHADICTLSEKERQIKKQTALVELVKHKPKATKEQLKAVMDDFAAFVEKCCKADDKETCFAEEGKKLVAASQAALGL
# How it was run: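 Fluorometric titration: HSA and sensitizer fixed at 1 × 10^-6 mol/L. Site probe varied 4 × 10^-7 to 2 × 10^-6 mol/L: DNSA for site I, read at 472 nm; DP for site II, read at 476 nm; excitation 340 nm. Incubated 4 °C, pH 7.0, 4 h, dark. Bound probe taken from standard curves of free probe (water) and HSA-bound probe (2.5 × 10^-5 mol/L HSA).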
# Mus musculus [17] = assay: The compound was tested in vivo for photosensitizing efficacy in DBA/2 Mice transplanted with SMT/F tumors and the activity is expressed as % response at (21-25 days) 24 hours post injection at 5 mg/kg concentration; No response; format: functional, organism-based; parameters: dose 5 mg/kg; how it was run: as §1
# Mus musculus [18] = assay: The compound was tested in vivo for photosensitizing efficacy in DBA/2 Mice transplanted with SMT/F tumors and the activity is expressed as % response at (11-15 days) 24 hours post injection at 5 mg/kg concentration; No response; format: functional, organism-based; parameters: dose 5 mg/kg; how it was run: as §1
# Mus musculus [19] = assay: The compound was tested in vivo for photosensitizing efficacy in DBA/2 Mice transplanted with SMT/F tumors and the activity is expressed as % response at ( 21-25 days) 24 hours post injection at 5.0 mg/kg concentration; format: functional, organism-based; parameters: dose 5 mg/kg; how it was run: as §1
# Mus musculus [20] = assay: The compound was tested in vivo for photosensitizing efficacy in DBA/2 Mice transplanted with SMT/F tumors and the activity is expressed as % response at (11-15 days) 24 hours post injection at 5.0 mg/kg concentration; format: functional, organism-based; parameters: dose 5 mg/kg; how it was run: as §1
# Mus musculus [21] = assay: The compound was tested in vivo for photosensitizing efficacy in DBA/2 Mice transplanted with SMT/F tumors and the activity is expressed as % response at ( 26-30 days) 24 hours post injection at 5.0 mg/kg concentration; format: functional, organism-based; parameters: dose 5 mg/kg; how it was run: as §1
# Mus musculus [22] = assay: The compound was tested in vivo for photosensitizing efficacy in DBA/2 Mice transplanted with SMT/F tumors and the activity is expressed as % response at ( 6-10 days) 24 hours post injection at 5.0 mg/kg concentration; format: functional, organism-based; parameters: dose 5 mg/kg; how it was run: as §1
# Mus musculus [23] = assay: The compound was tested in vivo for photosensitizing efficacy in DBA/2 Mice transplanted with SMT/F tumors and the activity is expressed as % response at (1-5 days) 24 hours post injection at 5.0 mg/kg concentration; format: functional, organism-based; parameters: dose 5 mg/kg; how it was run: as §1
# Mus musculus [24] = assay: The compound was tested in vivo for photosensitizing efficacy in DBA/2 Mice transplanted with SMT/F tumors and the activity is expressed as % response at (16-20 days) 24 hours post injection at 5.0 mg/kg concentration; format: functional, organism-based; parameters: dose 5 mg/kg; how it was run: as §1
compound,measurement,setting,value
CCc1c(C)c2[nH]c1cc1[nH]c(cc3nc4c(c5nc(c2C=O)[C@@H](C)[C@@H]5CCC(=O)NC(CC(=O)OC(C)(C)C)C(=O)OC(C)(C)C)CCC4=C3C)C(O)(CC)C1(C)O (stereo not given in full),Response,Mus musculus [1],inactive
same,Response,Mus musculus [2],inactive
same,Response,Mus musculus [3],inactive
same,Response,Mus musculus [4],100%
same,Response,Mus musculus [5],100%
same,Response,Mus musculus [6],inactive
same,Response,Mus musculus [7],inactive
same,Response,Mus musculus [8],inactive
same,Response,Mus musculus [9],inactive
same,Response,Mus musculus [10],inactive
same,Response,Mus musculus [11],inactive
same,Response,Mus musculus [12],50%
same,Response,Mus musculus [13],50%
same,Response,Mus musculus [14],100%
same,Response,Mus musculus [15],80%
same,Response,Mus musculus [16],inactive
same,Binding constant,Albumin,500000 l M-1
same,Response,Mus musculus [17],inactive
same,Response,Mus musculus [18],inactive
PORFIMER SODIUM,Response,Mus musculus [19],50%
same,Response,Mus musculus [20],80%
same,Response,Mus musculus [21],50%
same,Response,Mus musculus [22],100%
same,Response,Mus musculus [23],100%
same,Response,Mus musculus [24],60%
